These results are taken from ChEMBL document CHEMBL3272163, “Synthesis and antiinflammatory activity of some 2-substituted 4- and 7-benzoxazoleacetic and alpha-methylacetic acids” (J Med Chem, 1977).

The subject of data set [1] is Rattus norvegicus. Nature of the data set: Antiinflammatory activity in rat assessed as carrageenan-induced foot edema at 2 x 33 mg/kg, po relative to control. The format is functional. A digest of the protocol:
(§1)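 Rats were given carrageenan-induced foot edema by the Winter et al. method, modified as described in the paper's ref 1. Compound was dosed orally twice (dose × 2). The read-out was percent reduction of swelling relative to untreated controls, with significance given as p values.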
(In general: The carrageenan paw model is a standard test of acute inflammation.)

Data set [2] deals with Rattus norvegicus. Nature of the data set: Antiinflammatory activity in rat assessed as carrageenan-induced foot edema at 2 x 50 mg/kg, po relative to control. It counts as functional. The essentials: as §1
Data set [3] relates to Rattus norvegicus. Nature of the data set: Antiinflammatory activity in rat assessed as carrageenan-induced foot edema at 2 x 100 mg/kg, po relative to control. The format is functional. A digest of the protocol:
as §1

Data set [4] is described as follows: Toxicity in po dosed mouse. It counts as organism-based. As to conditions: in vivo. A digest of the protocol: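 Approximate LD50 in mice after oral dosing, in mg/kg.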
Data set [5] can be described thus: Octanol-water partition coefficient, P of the compound.
A short description of data set [6]: Dissociation constant, pKa of the compound in 75% EtOH. It counts as physicochemical. The essentials: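 pKa was determined in 75% EtOH, and values are reported to ±0.025.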

A value given as a limit tells only on which side of the number the result lay.

`CCCCC1C(=O)N(c2ccccc2)N(c2ccccc2)C1=O` [PHENYLBUTAZONE]: the values for the Activity with Rattus norvegicus [1] and in the data set on Rattus norvegicus [2] were 52% and 59%, respectively.

Regarding `C/C(=C1/SC(=S)NC1=O)c1cccc2oc(-c3ccccc3)nc12`, the Activity with Rattus norvegicus [3] stood at 9%. In data set [4], the LD50 (usually the dose at which mortality reaches 50%) was more than 1600 mg/kg.

For `C[C@]12CCC(=O)C=C1CC[C@@H]1[C@@H]2[C@@H](O)C[C@@]2(C)[C@H]1CC[C@]2(O)C(=O)CO` [HYDROCORTISONE], the Activity in the data set with Rattus norvegicus [2] was 33%.

Take `O=C(O)Cc1cccc2oc(-c3ccc(Cl)cc3)nc12`: the Activity in the data set with Rattus norvegicus [3] turned out to be 8%. Further, the P in data set [5] was determined as 9.28. This compound registered an LD50 in data set [4] of 600 mg/kg. Also, the pKa (commonly the pH at which an ionisable group is half protonated) in data set [6] turned out to be 6.1.

Regarding `O=C(O)Cc1cccc2oc(-c3ccccc3)nc12`, the Activity in the data set on Rattus norvegicus [3] is on record as 28%. The compound further gave a P in data set [5] of 1.03. The same compound had an LD50 in data set [4] of 400 mg/kg. The compound further returned a pKa in data set [6] of 6.3.

As for `CC(C(=O)O)c1cccc2nc(-c3ccccc3)oc12` (configuration not stated), the values for the Activity in the data set on Rattus norvegicus [3] and in the data set with Rattus norvegicus [2] were 44% and 26%, respectively. Further, the P in data set [5] is 3.66. Besides, in data set [4], the LD50 was 1200 mg/kg. In data set [6], the pKa came to 6.2.

Compound `CC(C(=O)O)c1cccc2oc(-c3ccccc3)nc12` (configuration not stated) had a P in data set [5] of 6.93. The Activity in the data set with Rattus norvegicus [2] amounted to 1%.

Turning to `Cc1ccc(-c2nc3cccc(C(C)C(=O)O)c3o2)cc1` (configuration not stated), the Activity in the data set with Rattus norvegicus [3] was 10%. The compound further registered a P in data set [5] of 8.94. Moreover, in data set [4], the LD50 was more than 1600 mg/kg. Besides, the pKa in data set [6] was 6.2.

Turning to `CC(C(=O)O)c1cccc2nc(-c3ccc(Cl)cc3)oc12` (configuration not stated), the Activity in the data set on Rattus norvegicus [3] worked out at 16%. The LD50 in data set [4] worked out at 1200 mg/kg. This compound yielded a pKa in data set [6] of 6.25.
